In experiment [1] the target is Human immunodeficiency virus type 1 reverse transcriptase (Human immunodeficiency virus 1, UniProt Q72547). In words: Inhibitory activity against HIV-reverse transcriptase (HIV-RT).
The species entered for experiment [2] is Mus musculus. The experiment is described as follows: Cellular cytotoxicity in normal mouse spleen stimulated with concanavalin A. The class given is functional. The gist of the method:
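Normal murine spleen cells at 2.5 × 10^6 or 5 × 10^6 cells/mL in complete RPMI 1640 with 10% FCS, stimulated with ConA 2.5 µg/mL. Analogue range added in triplicate, incubated 48 h at 37 °C, 5% CO2. MTT then added for 4-6 h, formazan dissolved in acidified 2-propanol, OD at 600 nm. CC50 by linear interpolation against untreated controls.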

In experiment [3] the test system is H9. The experiment is described as follows: Cellular cytotoxicity against human lymphocytic cell lines H-9. The format is functional. The gist of the method: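 H-9 and CCRF-CEM human lymphocytic lines subcultured in complete RPMI 1640 with 10% FCS, without ConA or β-mercaptoethanol, at 6.25 × 10^5 and 2 × 10^6 cells/mL. Triplicate wells given a range of analogue concentrations at 37 °C, 5% CO2 for 48 h, then MTT 4-6 h, read at 600 nm. CC50 by linear interpolation versus untreated cells; data from both lines pooled.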

A word on the IC50: it is the concentration needed to halve the response being measured. High values mean weaker potency in that assay, low ones greater potency in that assay. What is called CC50 is the concentration at which the toxic effect on the cells reaches its halfway point. Low values mean harm at low concentration, high ones better tolerance by the cells. On to `CC(=O)NC1=CC(=O)c2ccc(-c3[nH]c(C(N)=O)cc4c5ccccc5nc3-4)nc2C1=O`, for which half-maximal inhibition in experiment [1] (IC50) was put at 12.7 µM. Besides, the CC50 in experiment [2] turned out to be 50 µM; in experiment [3] it was 95 µM.

For `CC(=O)NC1=CC(=O)c2ccc(-c3[nH]c(C(=O)OCCOP(=O)(O)O)cc4c5ccccc5nc3-4)nc2C1=O`, half-maximal inhibition in experiment [1] (IC50) required 3 µM. Besides, the CC50 came out at 29 µM in experiment [2] and 27 µM in experiment [3].

`CC(=O)NC1=CC(=O)c2ccc(-c3[nH]c(C(=O)O)cc4c5ccccc5nc3-4)nc2C1=O` registered an IC50 in experiment [1] of 13.3 µM. Further, the CC50 in experiment [2] is 47 µM; in experiment [3] it was 81 µM.

With `COC(=O)c1[nH]c(-c2ccc3c(n2)C(=O)C(NC(C)=O)=CC3=O)c2nc3ccccc3c-2c1C`, the IC50 in experiment [1] was 15.1 µM. Moreover, the values for the CC50 in experiment [2] and in experiment [3] were 62 µM and 31 µM, respectively.

In experiment [1], `CCCCOC(=O)c1cc2c([nH]c3ccccc32)c(-c2ccc3c(n2)C(=O)C(NC(=O)CCC)=CC3=O)n1` [LAV12] had an IC50 of 5.8 µM. The CC50 in experiment [2] was 81 µM; in experiment [3], 50 µM.

Source of the values: ChEMBL document CHEMBL1145946, “Novel lavendamycin analogues as potent HIV-reverse transcriptase inhibitors: synthesis and evaluation of anti-reverse transcriptase activity of amide and ester analogues of lavendamycin” (J Med Chem, 2003).
